Test results reported in PubChem BioAssay AID504679 (The Scripps Research Institute Molecular Screening Center, 2011).
Active and inactive are the calls of the source.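 Rule for the calls: active = IC50 of 10 µM or lower; inactive = IC50 above 10 µM.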

System: E. coli V66 + T4 gene 2 phage, OD growth
Assay: RecBCD inhibition via phage-restricted bacterial growth – absorbance, V66 E. coli, dose response, counter-screen for AddAB inhibitor project, late-stage follow-up (AID 504679)
In short: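 Test system: E. coli V66 bacteria; Probe or stimulus: gene 2 nonsense-mutant T4 bacteriophage at MOI 0.02; Schedule: 18 h phage exposure at 37 °C before reading; Technique: absorbance at 600 nm as bacterial growth measure; Read-out basis: percent inhibition versus ciprofloxacin and DMSO wells; Control set: Ciprofloxacin-treated wells and DMSO-only wells.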

Structure (SMILES): O=C(NCc1cccnc1)c1ccc([N+](=O)[O-])o1
- IC50: 93.8 µM (inactive)

Structure (SMILES): CC(=O)Nc1ccc2nc(NC(=O)c3ccc([N+](=O)[O-])o3)sc2c1
- IC50: > 119 µM (inactive)

Structure (SMILES): Cc1cccnc1NC(=O)c1ccc([N+](=O)[O-])o1
- IC50: > 119 µM (inactive)

Structure (SMILES): O=C(Nc1ncccn1)c1ccc([N+](=O)[O-])o1
- IC50: > 119 µM (inactive)

Structure (SMILES): C=CCn1c(Sc2ncc([N+](=O)[O-])s2)n[nH]c1=O
- IC50: 46.5 µM (inactive)

Structure (SMILES): N#Cc1c(NC(=O)c2ccc([N+](=O)[O-])o2)sc2c1CCC2
- IC50: > 119 µM (inactive)

Structure (SMILES): Cc1ccc2nc(/C(C#N)=C\c3ccc([N+](=O)[O-])o3)[nH]c2c1
- IC50: > 119 µM (inactive)

Structure (SMILES): CCn1cc(C(=O)O)c(=O)c2cnc(N3CCN(C(=S)Nc4ccccc4C(F)(F)F)CC3)nc21
- IC50: 103 µM (inactive)

Structure (SMILES): O=C(OCC(=O)c1cccs1)c1ccc([N+](=O)[O-])o1
- IC50: > 119 µM (inactive)

Structure (SMILES): O=C(Nc1cccc(NC(=O)c2ccccc2Cl)c1)c1ccc([N+](=O)[O-])o1
- IC50: > 119 µM (inactive)

Structure (SMILES): O=C(Nc1ccc(N2CCOCC2)cc1)c1ccc([N+](=O)[O-])o1
- IC50: > 119 µM (inactive)

Structure (SMILES): NC(=O)c1ccsc1NC(=O)COC(=O)c1ccc([N+](=O)[O-])o1
- IC50: > 119 µM (inactive)
